Source: PubChem (Broad Institute)
Shown are actives, neighbours in structure and some others; about 2.9% of the full set was active somewhere.
DENV2 CPE rescue: DENV2-induced cell death inhibition; DENV2-infected cells, cytopathic effect rescue, plate reader; CPE inhibition, % at 9.99 µM; 350,000 tested, 1.7% active; in the data active = CPE inhibition above about 20%, passing the limit was not always enough; tested in BHK-21 cells;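 note: 0% = median of neutral control wells and 100% = median of positive control wells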
CAL PDZ FP-1: inhibitors of human CAL PDZ peptide binding | Q9HD26 | AID 602252 | purified CAL PDZ, TMR-peptide fluorescence polarization, 1 h | inhibition, % at 24.9 µM | 300,000 tested, 0.92% active;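 active = mean inhibition of at least 30% with at least half of replicates also reaching 30%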;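 note: 0% = DMSO neutral control and 100% = excess unlabeled competitor peptide PRC23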
S100A4 inh HTS: S100A4-myosin IIA interaction inhibition. AID 652163. inhibition, % at 10.7 µM. S100A4/TAMRA-MyoIIA peptide fluorescence polarization. P26447. 360,000 tested, 0.14% active;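 active = mean inhibition of at least 70% across replicates, with every replicate also reaching that level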
Target sequence (P26447 whole entry, looked up): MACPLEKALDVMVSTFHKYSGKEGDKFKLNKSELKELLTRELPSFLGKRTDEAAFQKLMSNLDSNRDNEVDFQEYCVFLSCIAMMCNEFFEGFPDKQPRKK
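Test system: S100A4 monomer protein. Medium: HEPES buffer with Ca2+, pH 7.2. Reagent: fluorescent myosin IIA peptide, 5 nM. Compound dosing: single-point compound testing. Timing: 5 min between mix addition and reading. Benchmarks: DMSO neutral and TFP positive wells.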
SIRT5 block: sirtuin-5 (human) deacylase inhibition | Q9NXA8 | Purified SirT5, succinyl-peptide AMC, trypsin-coupled fluorescence | inhibition, % at 15 µM | 330,000 tested, 1.1% active; in the data active = inhibition above about 15%
Target sequence (Q9NXA8 whole entry, looked up): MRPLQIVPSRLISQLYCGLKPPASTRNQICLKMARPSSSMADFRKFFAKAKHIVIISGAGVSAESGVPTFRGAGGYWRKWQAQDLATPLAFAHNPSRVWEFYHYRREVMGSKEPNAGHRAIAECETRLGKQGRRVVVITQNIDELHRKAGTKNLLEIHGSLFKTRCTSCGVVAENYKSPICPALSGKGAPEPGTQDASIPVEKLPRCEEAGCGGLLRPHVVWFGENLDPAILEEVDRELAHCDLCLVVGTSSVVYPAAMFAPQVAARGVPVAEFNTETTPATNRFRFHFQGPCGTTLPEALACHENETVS
ERAP1 inh: ERAP1 (human) enzyme inhibition | recombinant ERAP1, Leu-AMC fluorescence, 60 min | inhibition, % at 10.7 µM | 340,000 tested, 0.15% active | AID 652197;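 active = mean replicate inhibition of at least 30%, or all replicates individually reaching that 30% level; inactive = mean below 30% and not every replicate reaching it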;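 note: 0% = neutral control wells and 100% = L-leucinethiol positive control wells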
CAL PDZ FP-2: inhibitors of human CAL PDZ peptide binding. purified CAL PDZ, TMR-peptide fluorescence polarization, 1 h. Q9HD26. 330,000 tested, 0.02% active. inhibition, % at 20 µM. AID 504414;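 active = highest replicate inhibition of at least 40%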;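 note: plate controls were DMSO neutral control wells for no effect and unlabeled competitor peptide control wells for full effect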
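Test system: tagged CAL PDZ domain / Buffer or medium: sodium phosphate/NaCl buffer pH 7.4 with TCEP, IgG, Thesit / Reagent: TMR-labelled reporter peptide T*-PRC34 bound in PDZ groove / Compound dosing: single point, 20 µM / Schedule: 1 h incubation at room temperature before polarization reading / Technique: fluorescence polarization (mP) / Benchmarks: unlabelled peptide, DMSO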
Active calls of the source: *; . = not tested or not shown; + = active, no number; ! = a repeat was not active.

SMILES	DENV2 CPE rescue	CAL PDZ FP-1	S100A4 inh HTS	SIRT5 block	ERAP1 inh	CAL PDZ FP-2
CC(C)(C)OC(=O)CNC(=O)c1[nH]cnc1C(=O)NC1CCN(C(=O)OC(C)(C)C)CC1	-6.0	-2.5	-3.6	0.3	2.1	1.1
C[C@@H]1CN([C@@H](C)CO)C(=O)c2cc(NC(=O)NC3CCCCC3)ccc2O[C@@H](C)CCCCO[C@@H]1CN(C)S(=O)(=O)c1cn(C)cn1	-2.9	.	136.3*	3.6	-4.4	.
C[C@@H]1CN([C@@H](C)CO)C(=O)c2cccc(NC(=O)CCCCCC(=O)Nc3ccccc3N)c2O[C@H]1CN(C)C(=O)Nc1ccc(F)cc1	48.5*	.	7.2	-0.6	4.9	.
C[C@@H]1CN([C@@H](C)CO)S(=O)(=O)c2ccc(-c3cccc(F)c3)cc2O[C@H]1CN(C)C(=O)Nc1cc(F)ccc1F	-8.8	.	3.2	4.7	1.1	.
C[C@@H]1CN([C@H](C)CO)C(=O)CCCn2nncc2CO[C@@H]1CN(C)C(=O)Nc1ccc(C(C)(C)C)cc1	1.6	.	-8.3	1.3	1.1	.
CC(C)Sc1nnc(NC(=O)c2ccco2)s1	-2.9	55.9*	1.3	1.1	0.2	7.7
Cc1cnc(C(=O)OCC(=O)Nc2cccc(S(=O)(=O)N3CCCCC3)c2)cn1	3.6	-4.4	4.6	28.0*	0.3	-1.8
O=C(COC(=O)c1cc(Cl)ccc1[N+](=O)[O-])NC1CC1	10.0	-2.9	3.8	15.6*	-1.4	-1.6
O=C(NC(=S)Nc1ccccc1)c1cncc(C#Cc2ccccc2)c1	6.8	45.4*	4.0	4.1	2.1	0.3
COCCCNC(=O)[C@@]1(CCS(=O)(=O)c2ccccc2)COC(c2ccc(OCCCO)cc2)=N1	9.2	.	4.5	-1.3	2.7	.
CCCNC(=O)Nc1ccc2c(c1)OC[C@@H](C)N(S(C)(=O)=O)C[C@@H](C)[C@H](OC)CN(C)C2=O	43.3*	.	7.9	-0.7	1.2	.
Cc1ccc(Nc2c(-c3ccco3)nc3ccccn23)cc1	75.2*	0.3	-3.6	1.6	1.4	-0.4
C[C@@H]1CCCCO[C@@H](CN(C)C(=O)Nc2ccc(F)cc2)[C@@H](C)CN([C@H](C)CO)C(=O)c2cc(NC(=O)Nc3ccc(F)cc3)ccc2O1	-3.1	.	-6.5	0.8	2.6	.
O=C(C[n+]1ccccc1)N/N=C/c1ccc(F)cc1	-2.8	6.9	0.0	112.3*	-0.7	-0.4
Cc1c(C(=O)Nc2c(F)cccc2F)sc2ncn(CC(=O)N3CCCCC3)c(=O)c12	2.8	-1.1	-1.6	0.0	-0.7	-2.1
Cc1cc(NS(=O)(=O)c2ccc(NC(=O)CCCC(=O)O)cc2)nc(C)n1	.	-0.7	.	.	.	-0.6
CC=Cc1ccc2n(c1=O)C[C@@H]1[C@@H](CO)[C@H](C(=O)N3CCc4ccccc4C3)N[C@H]21 (mixture of isomers)	-3.2	.	15.9	-1.2	-3.5	.
COc1ccc(CN(C)C[C@H]2OCCCC[C@H](C)Oc3ccc(NS(=O)(=O)c4ccc(Cl)cc4)cc3C(=O)N([C@@H](C)CO)C[C@H]2C)cc1	-6.6	.	-1.5	6.8	-2.9	.
CCc1ccccc1NC(=S)N(Cc1cccnc1)Cc1ccco1	4.0	-3.8	2.5	.	4.5	1.4
CC(C)NC(=O)N1CCCCN2[C@@H](CO)[C@@H](c3ccc(Br)cc3)[C@@H]2C1	68.2*	.	-19.8	-2.1	-0.2	.
O=C(NNC(=O)c1ccc(Cl)c(Cl)c1)c1cccnc1	-2.8	-1.9	-16.3	1.8	11.0	91.7*
O=C(O)c1cccc(-c2csc(C(O)c3cccc(Cl)c3)n2)c1 (stereo unspecified)	45.9*	.	-3.2	-2.7	-6.4	.
CN(CCOc1ccccc1)C(=O)c1cc([N+](=O)[O-])cc([N+](=O)[O-])c1	2.1	2.9	-5.0	26.9*	4.1	-2.1
CNC[C@@H]1Oc2c(NC(=O)C3CCOCC3)cccc2C(=O)N([C@@H](C)CO)C[C@@H]1C	8.5	.	-2.1	4.5	-1.0	.
CCOC(=O)C[C@@H]1OC[C@H](Cc2ccccc2)N1S(=O)(=O)c1ccc(C)cc1	-4.4	.	-0.6	1.8	-2.6	.
SMILES	DENV2 CPE rescue	CAL PDZ FP-1	S100A4 inh HTS	SIRT5 block	ERAP1 inh	CAL PDZ FP-2
CCOC1=C2CN(S(=O)(=O)c3ccc(C)cc3)[C@H](c3ccccc3)C[C@H]2[C@H]2C(=O)N(c3ccccc3)C(=O)[C@H]2C1	49.1*	.	4.8	-0.5	.	.
C[C@@H]1CN([C@@H](C)CO)C(=O)Cc2cc(NS(=O)(=O)c3ccc(F)cc3)ccc2O[C@@H]1CN(C)CC1CCCCC1	16.9	.	-24.9	13.9	-1.6	.
C[C@@H]1CN([C@H](C)CO)C(=O)CCCn2nncc2CO[C@@H]1CN(C)S(=O)(=O)c1ccc2ccccc2c1	-4.2	.	93.1*!	0.7	-1.5	.
Nc1cc2c(cc1Cl)-c1ccccc1C2=NO	0.2	-2.4	3.1	23.7*	-0.2	0.2
CCCNC(=O)N1CC2(CCN(S(=O)(=O)CC)CC2)c2c([nH]c3cc(OC)ccc23)[C@@H]1CO	30.6*	.	-37.9	0.6	-1.3	.
Cc1ccc2cccc(OCc3cccc([N+](=O)[O-])c3)c2n1	-10.1	61.2*	-2.0	-2.2	-1.7	.
O=C1Nc2ccc3c(c2C1=Cc1cc2c(cc1Br)OCO2)OCO3	-4.9	5.7	-5.0	-2.2	-0.8	0.6
CN(C)CC/C=C1/c2ccccc2COc2ccc(CC(=O)O)cc21	-1.7	1.3	165.7*	-4.2	-8.4	1.2
CN(C)CCCNC(=O)C[C@H]1CC[C@H]2[C@@H](COc3ccc(NC(=O)c4ccc5c(c4)OCO5)cc3C(=O)N2C)O1	-8.9	.	3.1	1.3	-1.6	.
Nc1nonc1-c1nc2ccccc2n1Cc1ccc(F)cc1Cl	.	+	.	.	.	-1.7
CCC(=O)NC[C@H]1[C@@H](c2ccccc2)[C@H](CO)N1C(=O)C1CCC1	15.2	.	1.7	20.2*	0.1	.
C[C@H]1CN([C@@H](C)CO)C(=O)c2cccc(NC(=O)c3ccncc3)c2O[C@@H]1CN(C)Cc1ccc(Oc2ccccc2)cc1	-2.7	.	21.9	6.5	0.1	.
